The test system of data set [1] is HeLa. Briefly: Antiproliferative activity against human HeLa cells assessed as reduction in cell growth after 48 hrs by resazurin dye based fluorescence assay. Type of data set: functional. The essentials: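 HeLa cells grown in DMEM with 10% FCS and penicillin/streptomycin, 37 °C, 5% CO2. Seeded 5,000 cells/well, treated 24 h later with DMSO 1% final, then incubated 48 h. Resazurin reduction to resorufin measured over 3 h at 37 °C by fluorescence (ex 544/em 590 nm). Normalised to cosolvent control (100%) and cell-free wells (0%). Means of at least three independent experiments.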

Data set [2] relates to HeLa. Briefly: Induction of microtubule network depolymerization in human HeLa cells after 24 hrs by immunofluorescence staining based confocal microscopic analysis. Type of data set: cell-based. Put shortly:
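HeLa cells seeded on glass coverslips (50,000 cells/well), allowed to adhere 18 h, then treated 24 h. Fixed with 0.5% glutaraldehyde, quenched with 0.1% NaBH4, blocked with PBS + 10% FCS. Stained with rabbit anti-alpha-tubulin (1:400, 1 h), then Alexa Fluor 488 anti-rabbit secondary, with DAPI nuclear counterstain. Imaged by confocal microscopy, including z-stack projections.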

Data set [3] is described as follows: Solubility of compound in aqueous buffer. Type of data set: physicochemical.
The subject of a further data set is HL-60. Kind of data set: Antiproliferative activity against human HL-60 cells assessed as reduction in cell growth after 24 hrs by MTT assay. Type of data set: functional, cell-based. The following applies: HL-60, 24 h. The essentials:
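HL-60 cells grown in RPMI 1640 with 10% FCS, no antibiotics, 37 °C, 5% CO2. Seeded 9,000 cells/well, treated 24 h later with DMSO cosolvent at 1% final. After 24 h, MTT 0.5 mg/mL for 2 h, absorbance read. Normalised to cosolvent control (100%) and Triton X-100-treated cells (0%). Means of at least three independent experiments.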
In general terms: Tetrazolium dyes change colour on reduction, which living cells bring about.

In data set [4] the test system is HeLa. Kind of data set: Induction of microtubule network depolymerization in human HeLa cells assessed as accumulation of rounded cells at 120 nM after 24 hrs by immunofluorescence staining based confocal microscopic analysis. Type of data set: cell-based. The essentials: (§1)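 HeLa cells on glass coverslips (50,000/well), adhered 18 h, then treated 24 h (DMSO 1% final). Fixed with 0.5% glutaraldehyde, quenched with 0.1% NaBH4, blocked in PBS + 10% FCS. Stained with rabbit anti-alpha-tubulin (1:400, 1 h) and Alexa 488 goat anti-rabbit secondary, with DAPI nuclear counterstain. Imaged by confocal microscopy with z-stack projections.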

The subject of data set [5] is HeLa. Kind of data set: Induction of microtubule network depolymerization in human HeLa cells assessed as induction of mitotic arrest at 120 nM after 24 hrs by immunofluorescence staining based confocal microscopic analysis. Type of data set: cell-based. The essentials:
as §1

Data set [6] has as its system HeLa. Kind of data set: Induction of microtubule network depolymerization in human HeLa cells assessed as appearance of defective spindles at 120 nM after 24 hrs by immunofluorescence staining based confocal microscopic analysis. Type of data set: cell-based. Put shortly: as §1
In data set [7] the test system is HeLa. Kind of data set: Induction of microtubule network depolymerization in human HeLa cells assessed as appearance of defective chromosome alignment at 120 nM after 24 hrs by immunofluorescence staining based confocal microscopic analysis. Type of data set: cell-based. Put shortly: as §1
The subject of data set [8] is HeLa. Kind of data set: Cell cycle arrest in human HeLa cells assessed as accumulation at G2/M phase at 500 nM measured after 24 hrs by propidium iodide staining based flow cytometry. Type of data set: functional. The essentials: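 HeLa cells seeded 50,000/well, treated 24 h; collected, stained with 2 mg/mL propidium iodide at 4 °C for 30 min, analysed by flow cytometry (30,000 cells per condition); cells assigned to sub-G1, G1, S and G2/M by DNA content (PI signal). DMSO cosolvent 1% final.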
On the technique in general: A flow cytometer gives signals particle by particle.

Data set [9] relates to HeLa. Kind of data set: Inhibition of tubulin polymerization in human HeLa cells harboring EB3-YFP plasmid assessed as disappearance of […] comet at 10 uM after 2 mins by microscopic analysis. Type of data set: cell-based. The essentials: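 HeLa cells (12,000/well) transiently transfected 24 h after seeding with EB3-YFP plasmid, imaged 24 h later by spinning-disc confocal at 37 °C, 5% CO2 (514 nm, 300 ms exposure, 45 frames/min). Five reference frames taken, compound added, 2 min incubation, then 5 more frames. EB3 comets counted by maxima detection; 7 cells from three independent trials.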

Data set [10] can be described thus: Toxicity in ip dosed Balb/c mouse. Type of data set: organism-based. The following applies: in vivo. The essentials: (§2)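 Single-administration dose escalation in male and female Balb/c mice, given i.p. or i.v., to find the maximal tolerated dose of the phosphate prodrug.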
Data set [11] in a line: Toxicity in iv dosed Balb/c mouse. Type of data set: organism-based. The note with it: in vivo. The essentials: as §2
Data set [12] is described as follows: Toxicity in Balb/c mouse at 25 mg/kg, ip administered at 48 hrs interval for 3 times. Type of data set: organism-based. The following applies: in vivo. Put shortly: (§3)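 Male and female Balb/c mice dosed 3 times at 48 h intervals with 25 mg/kg of the phosphate prodrug, by the route named, and monitored for tolerability.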
Data set [13] is described as follows: Toxicity in Balb/c mouse at 25 mg/kg, iv administered at 48 hrs interval for 3 times. Type of data set: organism-based. The note with it: in vivo. Put shortly:
as §3

In a further data set the test system is tubulin (Sus scrofa). Kind of data set: Inhibition of porcine tubulin polymerization at 20 uM preincubated for 10 mins followed by GTP addition by turbidimetric method.

Consider eight molecules from ChEMBL document CHEMBL4715832, “Isoquinoline-based biaryls as a robust scaffold for microtubule inhibitors” (Eur J Med Chem, 2020).

pEC50: −log10 of the molar value. Calls of active or inactive are those of the source. The rule behind the calls is not given here.

A word on the pEC50: it is the EC50 on a negative log10 scale, so that one unit is a factor of ten. With `COc1ccc([C@H](O)c2nccc3c(OC)c(OC)c(OC)cc23)cc1`, the pEC50 with HeLa [1] was below 4.00.
`COc1ccc(-c2nccc3c(OC)c(OC)c(OC)cc23)c(C(=O)O)c1`: the pEC50 in the data set on HeLa [1] was below 4.00.
Consider `COc1ccc2cc[n+](C)c(-c3cc(OC)c(OC)c(OC)c3)c2c1`, for which, in the data set on HeLa [1], the pEC50 is below 4.52. The result in the data set with HeLa [2] was inactive.
For orientation: solubility means the concentration that dissolves in the medium under given conditions. Higher therefore signals much dissolved substance. With `COc1cc2c(-c3cc(OC)c(OC)c(OC)c3)nccc2cc1OP(=O)([O-])[O-].[Na+].[Na+]`, the Activity entry was “Dose-dependent effect” in the data set with HeLa [1], “Dose-dependent effect” with HeLa [2], “Non-Toxic” in [12] and “Non-Toxic” in [13]. Further, the values for the pEC50 in the data set with HeLa [1] and with HL-60 were 6.77 and 6.24, respectively. This molecule also registered a solubility in data set [3] above 10 mM. Further, the outcome in the data set on HeLa [4], with HeLa [5], in the data set with HeLa [6], in the data set with HeLa [7] and in the data set with HeLa [8] was Active. For the same molecule, the inhibition entry with HeLa [9] is “Active”. For the same molecule, the MTD in data set [10] is 32 mg/kg; in [11] it was 50 mg/kg.
In the case of `COc1cc2ccnc(-c3cc(OC)c(OC)c(OC)c3)c2cc1OC`, the negative-log EC50 (pEC50) with HeLa [1] was below 4.70. Further, the Activity result in the data set on HeLa [2] is “Dose-dependent effect”.
Turning to `COc1cc2c(-c3cc(OC)c(OC)c(OC)c3)nccc2cc1F`, in the data set with HeLa [1], the Activity entry is “Dose-dependent effect” and the pEC50 was 6.55. Moreover, the Activity entry in the data set with HeLa [2] is “Dose-dependent effect”. The inhibition result in the data set with tubulin (Sus scrofa) is “Active”.
`COc1cccc(-c2nccc3c(OC)c(OC)c(OC)cc23)c1`: the pEC50 in the data set with HeLa [1] is 4.82.
In the case of `COC(=O)Nc1nc2cc(C(=O)c3cccs3)ccc2[nH]1` [NOCODAZOLE], the negative-log EC50 (pEC50) in the data set with HeLa [1] is 7.40.
